From article PMC11229888 (RSC Advances, 2024)

Legend:
Hep G2 = experiment: MTT anti-proliferative assay, Hep G2; type: cell-based; details: Homo sapiens, HepG2, read-out: IC50 Hep G2
How it was run: (§1)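 Cells grown in RPMI-1640 with 10% FBS, 100 units per ml penicillin and 100 μg ml−1 streptomycin at 37 °C, 5% CO2. Seeded at 1.0 × 10^4 cells per well for 48 h, then exposed to a range of test compound concentrations for 24 h. MTT (5 mg ml−1) added for 4 h, formazan dissolved in DMSO, A570 read; viability as percent of untreated; IC50 derived.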

MCF-7 = experiment: MTT anti-proliferative assay, MCF-7; type: cell-based; details: Homo sapiens, MCF7, read-out: IC50 MCF-7
How it was run: as §1

VEGFR-2 = VEGFR-2 (Homo sapiens, UniProt P35968); experiment: biochemical; details: IC50 VEGFR-2, mean ± S.D. of three experiments
VEGFR-2, sequence (P35968 20-1356): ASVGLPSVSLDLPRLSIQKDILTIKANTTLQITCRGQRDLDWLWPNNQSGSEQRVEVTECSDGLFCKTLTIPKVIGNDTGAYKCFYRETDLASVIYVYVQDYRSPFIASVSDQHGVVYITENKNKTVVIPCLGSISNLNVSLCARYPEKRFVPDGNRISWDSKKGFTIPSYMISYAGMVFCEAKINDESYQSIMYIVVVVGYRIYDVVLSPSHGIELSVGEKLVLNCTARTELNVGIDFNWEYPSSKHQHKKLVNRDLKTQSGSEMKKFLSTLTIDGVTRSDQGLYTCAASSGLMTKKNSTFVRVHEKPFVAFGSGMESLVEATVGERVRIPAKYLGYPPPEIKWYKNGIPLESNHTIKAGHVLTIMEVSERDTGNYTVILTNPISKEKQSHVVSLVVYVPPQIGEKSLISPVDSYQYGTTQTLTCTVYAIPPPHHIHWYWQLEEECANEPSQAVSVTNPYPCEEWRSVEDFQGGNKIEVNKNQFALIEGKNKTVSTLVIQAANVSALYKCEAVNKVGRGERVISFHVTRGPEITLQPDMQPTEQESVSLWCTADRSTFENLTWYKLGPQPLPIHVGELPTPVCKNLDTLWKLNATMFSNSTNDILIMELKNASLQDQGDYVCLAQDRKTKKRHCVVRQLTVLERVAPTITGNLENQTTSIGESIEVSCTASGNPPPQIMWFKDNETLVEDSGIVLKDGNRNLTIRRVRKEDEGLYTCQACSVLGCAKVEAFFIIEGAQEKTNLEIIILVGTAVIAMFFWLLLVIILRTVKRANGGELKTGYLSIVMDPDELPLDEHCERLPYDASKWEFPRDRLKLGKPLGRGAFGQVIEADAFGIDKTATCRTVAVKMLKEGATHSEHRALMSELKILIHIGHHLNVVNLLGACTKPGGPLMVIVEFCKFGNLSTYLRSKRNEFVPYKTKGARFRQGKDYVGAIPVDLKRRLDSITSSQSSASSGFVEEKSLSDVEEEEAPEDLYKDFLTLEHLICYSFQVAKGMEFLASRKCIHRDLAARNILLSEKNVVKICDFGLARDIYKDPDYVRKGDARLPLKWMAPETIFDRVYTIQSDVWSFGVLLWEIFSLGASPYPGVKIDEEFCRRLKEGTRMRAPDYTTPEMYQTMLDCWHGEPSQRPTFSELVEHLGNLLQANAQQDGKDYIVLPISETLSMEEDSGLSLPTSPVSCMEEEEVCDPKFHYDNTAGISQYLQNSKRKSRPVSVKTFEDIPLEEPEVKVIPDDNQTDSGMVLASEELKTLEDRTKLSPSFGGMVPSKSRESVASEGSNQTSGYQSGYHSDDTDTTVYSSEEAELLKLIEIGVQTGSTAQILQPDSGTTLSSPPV

VEGFR-1 = details: read-out: IC50 VEGFR-1; cited from earlier work

Row | IC50 (MCF-7) [nM] | IC50 (VEGFR-2) [nM] | Compound | IC50 (Hep G2) [nM] | IC50 (VEGFR-1) [nM]
1 | 1550 ± 10 | – | CC(=NNC(=O)c1ccccc1)c1ccc(Nc2nnc(-c3ccc(Cl)cc3)c3ccccc23)cc1 [Compound 2a, N′-(1-[4-{(4-[4-Chlorophenyl]phthalazin-1-yl)amino}phenyl]ethylidene)benzohydrazide] | 770 ± 10 | –
2 | 980 ± 10 | – | CC(=NNC(=O)c1ccccc1Br)c1ccc(Nc2nnc(-c3ccc(Cl)cc3)c3ccccc23)cc1 [Compound 2b, 2-Bromo-N′-(1-[4-{(4-[4-chlorophenyl]phthalazin-1-yl)amino}phenyl]ethylidene)benzohydrazide] | 630 ± 10 | –
3 | 1740 ± 10 | – | CC(=NNC(=O)c1ccccc1Cl)c1ccc(Nc2nnc(-c3ccc(Cl)cc3)c3ccccc23)cc1 [Compound 2c, 2-Chloro-N′-(1-[4-{(4-[4-chlorophenyl]phthalazin-1-yl)amino}phenyl]ethylidene)benzohydrazide] | 590 ± 10 | –
4 | 3710 ± 70 | – | CC(=NNC(=O)c1ccccc1O)c1ccc(Nc2nnc(-c3ccc(Cl)cc3)c3ccccc23)cc1 [Compound 2d, N′-(1-[4-{(4-[4-Chlorophenyl]phthalazin-1-yl)amino}phenyl]ethylidene)-2-hydroxybenzohydrazide] | 2180 ± 30 | –
5 | 710 ± 20 | – | CC(=NNC(=O)c1ccc(N)cc1)c1ccc(Nc2nnc(-c3ccc(Cl)cc3)c3ccccc23)cc1 [Compound 2e, 4-Amino-N′-(1-[4-{(4-[4-chlorophenyl]phthalazin-1-yl)amino}phenyl]ethylidene)benzohydrazide] | 1190 ± 40 | –
6 | 780 ± 10 | – | CC(=NNC(=O)c1cccnc1)c1ccc(Nc2nnc(-c3ccc(Cl)cc3)c3ccccc23)cc1 [Compound 2f, N′-(1-[4-{(4-[4-Chlorophenyl]phthalazin-1-yl)amino}phenyl]ethylidene)nicotinohydrazide] | 750 ± 10 | –
7 | 150 | 148 ± 10 | CC(=NNC(=O)c1ccncc1)c1ccc(Nc2nnc(-c3ccc(Cl)cc3)c3ccccc23)cc1 [Compound 2g, N′-(1-[4-{(4-[4-Chlorophenyl]phthalazin-1-yl)amino}phenyl]ethylidene)isonicotinohydrazide] | 120 ± 10 | –
8 | 180 | 375 ± 10 | CC(=NNC(N)=S)c1ccc(Nc2nnc(-c3ccc(Cl)cc3)c3ccccc23)cc1 [Compound 3a, 2-(1-[4-{(4-[4-Chlorophenyl]phthalazin-1-yl)amino}phenyl]ethylidene)hydrazine-1-carbothioamide] | 180 | –
9 | 870 ± 20 | – | CC(=NNC(=S)Nc1ccccc1)c1ccc(Nc2nnc(-c3ccc(Cl)cc3)c3ccccc23)cc1 [Compound 3b, 2-(1-[4-{(4-[4-Chlorophenyl]phthalazin-1-yl)amino}phenyl]ethylidene)-N-phenylhydrazine-1-carbothioamide] | 1530 ± 60 | –
10 | 180 | 196 ± 10 | O=C(Nc1ccccc1)Nc1ccc(Oc2nnc(-c3ccc(Cl)cc3)c3ccccc23)cc1 [Compound 4a, 1-(4-[{4-(4-Chlorophenyl)phthalazin-1-yl}oxy]phenyl)-3-phenylurea] | 90 ± 10 | –
11 | 1520 ± 10 | – | S=C(Nc1ccccc1)Nc1ccc(Oc2nnc(-c3ccc(Cl)cc3)c3ccccc23)cc1 [Compound 4b, 1-(4-[{4-(4-Chlorophenyl)phthalazin-1-yl}oxy]phenyl)-3-phenylthiourea] | 1630 ± 30 | –
12 | 180 | 548 ± 20 | CC(=O)Nc1ccc(Oc2nnc(-c3ccc(Cl)cc3)c3ccccc23)cc1 [Compound 5a, N-(4-[{4-(4-Chlorophenyl)phthalazin-1-yl}oxy]phenyl)acetamide] | 260 | –
13 | 150 | 331 ± 10 | O=C(Nc1ccc(Oc2nnc(-c3ccc(Cl)cc3)c3ccccc23)cc1)c1ccccc1 [Compound 5b, N-(4-[{4-(4-Chlorophenyl)phthalazin-1-yl}oxy]phenyl)benzamide] | 220 | –
14 | 180 | – | O=C(Nc1ccc(Oc2nnc(-c3ccc(Cl)cc3)c3ccccc23)cc1)c1cccc([N+](=O)[O-])c1 [Compound 5c, N-(4-[{4-(4-Chlorophenyl)phthalazin-1-yl}oxy]phenyl)-3-nitrobenzamide] | 1370 ± 140 | –
15 | 1120 ± 20 | – | O=C(C=Cc1ccccc1)Nc1ccc(Oc2nnc(-c3ccc(Cl)cc3)c3ccccc23)cc1 [Compound 5d, N-(4-[{4-(4-Chlorophenyl)phthalazin-1-yl}oxy]phenyl)cinnamamide] | 1260 ± 30 | –
16 | 50 ± 10 | – | CNC(=O)c1cc(Oc2ccc(NC(=O)Nc3ccc(Cl)c(C(F)(F)F)c3)cc2)ccn1 [Sorafenib, reference compound] | 30 ± 10 | –
17 | – | – | Clc1ccc(Nc2nnc(Cc3ccncc3)c3ccccc23)cc1 [Vatalanib] | – | 380
